From article PMC7359933 (Clinical and Translational Science, 2020)
Where two headings read alike, the source gives them in different places. Marks after values point to notes of the source that are not given here.

Experiments:
[1] = test system: heavily treatment‐experienced subjects; details: treated for 96 weeks, BRIGHTE, fostemsavir 600 mg b.i.d. ref 23; cited from earlier work
[2] = test system: healthy volunteers; assay: Adverse events and discontinuations in thorough QT study part 2; format: in vivo, human
[3] = TMR after FTR 600 mg b.i.d., N = 16, healthy adults ref 21; cited from earlier work
[4] = test system: healthy volunteers; details: total daily fostemsavir dose of 20–2,400 mg ref 10; cited from earlier work
[5] = test system: HIV‐1; details: cited from earlier work
[6] = test system: healthy volunteers; assay: Thorough QT study part 1 sentinel cohort safety; format: in vivo, human; details: fostemsavir 2,400 mg b.i.d. for 7 days (n = 6)
[7] = test system: healthy volunteers; assay: Thorough QT/QTc study part 2: Holter ECG, Fridericia-corrected QT interval; format: in vivo, human
How it was run: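 Healthy subjects, randomized four-period crossover with 10-day washouts, fed: oral fostemsavir 1,200 mg q.d. or 2,400 mg b.i.d. for 7 days, placebo b.i.d., or single moxifloxacin 400 mg on day 7. Triplicate ECGs from 24-h Holter, read centrally. Baseline is the mean of day-1 predose readings; readings 0.5–22.25 h post-dose on day 7. Linear mixed model gives 90% CI; bound 10 msec; assay sensitivity >5 msec at 2–4 h.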

[8] = test system: healthy volunteers; set-up: species or system human; details: at observed mean TMR Cmax, healthy adults
[9] = fostemsavir 1,200 mg q.d., at 6 hours postdose
[10] = fostemsavir 2,400 mg b.i.d., at 5 hours post‐AM dose

COc1cnc(-n2cnc(C)n2)c2c1c(C(=O)C(=O)N1CCN(C(=O)c3ccccc3)CC1)cn2COP(=O)(O)O [fostemsavir]
subjects discontinued due to QT prolongation (> 450 msec) [1]: Less than 2%
subjects discontinued due to QT prolongation (> 450 msec), number/total [1]: 7/371
AE rate ([2]; fostemsavir 1,200 mg q.d.): 53%
headache ([2]; fostemsavir 1,200 mg q.d.): 16%
AE rate ([2]; fostemsavir 2,400 mg b.i.d.): 56%
headache ([2]; fostemsavir 2,400 mg b.i.d.): 35%
subjects discontinued for AEs ([2]; fostemsavir 2,400 mg b.i.d. (vomiting, elevated aminotransferases, rash, headache/anxiety/dyspnea/pharyngeal edema)): five
Mean Cmax [3]: 2,096 ^b ng/mL
cardiovascular abnormalities [4]: no clinically relevant cardiovascular abnormalities were observed
activity with regard to HIV‐1 tropism [5]: active regardless of HIV‐1 tropism
in vitro cross‐resistance to other antiretroviral drug classes [5]: no in vitro cross‐resistance
safety data [6]: all AEs (primarily dizziness and headache) were mild and there were no relevant cardiac signals
Mean change from baseline, msec ddQTcF ([7]; FTR 1,200 mg q.d. (A), day 7, 0.5 hour): –7.44 msec
Mean change from baseline, msec ddQTcF ([7]; FTR 1,200 mg q.d. (A), day 7, 1 hour): –7.25 msec
Mean change from baseline, msec ddQTcF ([7]; FTR 1,200 mg q.d. (A), day 7, 2 hour): –6.78 msec
Mean change from baseline, msec ddQTcF ([7]; FTR 1,200 mg q.d. (A), day 7, 3 hour): –7.54 msec
Mean change from baseline, msec ddQTcF ([7]; FTR 1,200 mg q.d. (A), day 7, 4 hour): –3.37 msec
Mean change from baseline, msec ddQTcF ([7]; FTR 1,200 mg q.d. (A), day 7, 5 hour): –0.49 msec
Mean change from baseline, msec ddQTcF ([7]; FTR 1,200 mg q.d. (A), day 7, 6 hour): –4.52 msec
Mean change from baseline, msec ddQTcF ([7]; FTR 1,200 mg q.d. (A), day 7, 8 hour): –6.87 msec
Mean change from baseline, msec ddQTcF ([7]; FTR 1,200 mg q.d. (A), day 7, 10 hour): 0.76 ms
Mean change from baseline, msec ddQTcF ([7]; FTR 1,200 mg q.d. (A), day 7, 11.5 hour): –5.31 msec
Mean change from baseline, msec ddQTcF ([7]; FTR 1,200 mg q.d. (A), day 7, 14 hour): –7.05 msec
Mean change from baseline, msec ddQTcF ([7]; FTR 1,200 mg q.d. (A), day 7, 15 hour): –3.84 msec
Mean change from baseline, msec ddQTcF ([7]; FTR 1,200 mg q.d. (A), day 7, 16 hour): –1.48 msec
Mean change from baseline, msec ddQTcF ([7]; FTR 1,200 mg q.d. (A), day 7, 22.25 hour): –3.18 msec
Mean difference vs. placebo (90% CI), msec ddQTcF ([7]; FTR 1,200 mg q.d. (A–D), day 7, 0.5 hour): 0.10 (–1.98, 2.18) msec
Mean difference vs. placebo (90% CI), msec ddQTcF ([7]; FTR 1,200 mg q.d. (A–D), day 7, 1 hour): 0.51 (–1.57, 2.58) msec
Mean difference vs. placebo (90% CI), msec ddQTcF ([7]; FTR 1,200 mg q.d. (A–D), day 7, 2 hour): 3.84 (1.75, 5.93) msec
Mean difference vs. placebo (90% CI), msec ddQTcF ([7]; FTR 1,200 mg q.d. (A–D), day 7, 3 hour): 2.49 (0.40, 4.57) msec
Mean difference vs. placebo (90% CI), msec ddQTcF ([7]; FTR 1,200 mg q.d. (A–D), day 7, 4 hour): 3.66 (1.58, 5.75) msec
Mean difference vs. placebo (90% CI), msec ddQTcF ([7]; FTR 1,200 mg q.d. (A–D), day 7, 5 hour): 4.18 (2.11, 6.26) msec
Mean difference vs. placebo (90% CI), msec ddQTcF ([7]; FTR 1,200 mg q.d. (A–D), day 7, 6 hour): 4.27 (2.19, 6.34) msec
Mean difference vs. placebo (90% CI), msec ddQTcF ([7]; FTR 1,200 mg q.d. (A–D), day 7, 10 hour): 3.94 (1.86, 6.01) msec
Mean difference vs. placebo (90% CI), msec ddQTcF ([7]; FTR 1,200 mg q.d. (A–D), day 7, 11.5 hour): 1.61 (–0.48, 3.69) msec
Mean difference vs. placebo (90% CI), msec ddQTcF ([7]; FTR 1,200 mg q.d. (A–D), day 7, 14 hour): –0.10 (–2.18, 1.972) msec
Mean difference vs. placebo (90% CI), msec ddQTcF ([7]; FTR 1,200 mg q.d. (A–D), day 7, 15 hour): 0.30 (–1.78, 2.38) msec
Mean difference vs. placebo (90% CI), msec ddQTcF ([7]; FTR 1,200 mg q.d. (A–D), day 7, 16 hour): 0.04 (–2.04, 2.12) msec
Mean difference vs. placebo (90% CI), msec ddQTcF ([7]; FTR 1,200 mg q.d. (A–D), day 7, 22.25 hour): 0.29 (–1.79, 2.36) msec
Mean change from baseline, msec ddQTcF ([7]; FTR 2,400 mg b.i.d. (B), day 7, 0.5 hour): –6.04 msec
Mean change from baseline, msec ddQTcF ([7]; FTR 2,400 mg b.i.d. (B), day 7, 1 hour): –6.15 msec
Mean change from baseline, msec ddQTcF ([7]; FTR 2,400 mg b.i.d. (B), day 7, 2 hour): –6.90 msec
Mean change from baseline, msec ddQTcF ([7]; FTR 2,400 mg b.i.d. (B), day 7, 3 hour): –3.67 msec
Mean change from baseline, msec ddQTcF ([7]; FTR 2,400 mg b.i.d. (B), day 7, 4 hour): 1.64 ms
Mean change from baseline, msec ddQTcF ([7]; FTR 2,400 mg b.i.d. (B), day 7, 5 hour): 6.50 ms
Mean change from baseline, msec ddQTcF ([7]; FTR 2,400 mg b.i.d. (B), day 7, 6 hour): 0.18 ms
Mean change from baseline, msec ddQTcF ([7]; FTR 2,400 mg b.i.d. (B), day 7, 8 hour): –3.46 msec
Mean change from baseline, msec ddQTcF ([7]; FTR 2,400 mg b.i.d. (B), day 7, 10 hour): 1.51 ms
Mean change from baseline, msec ddQTcF ([7]; FTR 2,400 mg b.i.d. (B), day 7, 11.5 hour): –3.88 msec
Mean change from baseline, msec ddQTcF ([7]; FTR 2,400 mg b.i.d. (B), day 7, 14 hour): –1.65 msec
Mean change from baseline, msec ddQTcF ([7]; FTR 2,400 mg b.i.d. (B), day 7, 15 hour): 4.45 ms
Mean change from baseline, msec ddQTcF ([7]; FTR 2,400 mg b.i.d. (B), day 7, 16 hour): 8.59 ms
Mean change from baseline, msec ddQTcF ([7]; FTR 2,400 mg b.i.d. (B), day 7, 22.25 hour): 0.16 ms
Mean difference vs. placebo (90% CI), msec ddQTcF ([7]; FTR 2,400 mg b.i.d. (B–D), day 7, 0.5 hour): 1.50 (–0.63, 3.62) msec
Mean difference vs. placebo (90% CI), msec ddQTcF ([7]; FTR 2,400 mg b.i.d. (B–D), day 7, 1 hour): 1.61 (–0.51, 3.73) msec
Mean difference vs. placebo (90% CI), msec ddQTcF ([7]; FTR 2,400 mg b.i.d. (B–D), day 7, 2 hour): 3.72 (1.60, 5.84) msec
Mean difference vs. placebo (90% CI), msec ddQTcF ([7]; FTR 2,400 mg b.i.d. (B–D), day 7, 3 hour): 6.36 (4.23, 8.48) msec
Mean difference vs. placebo (90% CI), msec ddQTcF ([7]; FTR 2,400 mg b.i.d. (B–D), day 7, 4 hour): 8.67 (6.55, 10.79) msec
Mean difference vs. placebo (90% CI), msec ddQTcF ([7]; FTR 2,400 mg b.i.d. (B–D), day 7, 5 hour): 11.18 (9.05, 13.30) msec
Mean difference vs. placebo (90% CI), msec ddQTcF ([7]; FTR 2,400 mg b.i.d. (B–D), day 7, 6 hour): 8.96 (6.84, 11.10) msec
Mean difference vs. placebo (90% CI), msec ddQTcF ([7]; FTR 2,400 mg b.i.d. (B–D), day 7, 8 hour): 5.33 (3.21, 7.46) msec
Mean difference vs. placebo (90% CI), msec ddQTcF ([7]; FTR 2,400 mg b.i.d. (B–D), day 7, 10 hour): 4.69 (2.57, 6.81) msec
Mean difference vs. placebo (90% CI), msec ddQTcF ([7]; FTR 2,400 mg b.i.d. (B–D), day 7, 11.5 hour): 3.04 (0.92, 5.17) msec
Mean difference vs. placebo (90% CI), msec ddQTcF ([7]; FTR 2,400 mg b.i.d. (B–D), day 7, 14 hour): 5.30 (3.18, 7.43) msec
Mean difference vs. placebo (90% CI), msec ddQTcF ([7]; FTR 2,400 mg b.i.d. (B–D), day 7, 15 hour): 8.60 (6.47, 10.73) msec
Mean difference vs. placebo (90% CI), msec ddQTcF ([7]; FTR 2,400 mg b.i.d. (B–D), day 7, 16 hour): 10.10 (7.98, 12.23) msec
Mean difference vs. placebo (90% CI), msec ddQTcF ([7]; FTR 2,400 mg b.i.d. (B–D), day 7, 22.25 hour): 3.63 (1.51, 5.75) msec
change from placebo in baseline‐adjusted Fridericia‐corrected QTc (ddQTcF) ([7]; Fostemsavir 1,200 mg b.i.d.): did not result in a clinically meaningful change
effect on heart rate, QRS or PR intervals, or waveform morphology ([7]; fostemsavir 1,200 mg q.d. and 2,400 mg b.i.d.): did not have a clinically meaningful effect
upper bound of the 90% CI around ddQTcF ([7]; fostemsavir 1,200 mg q.d., all time points): below 10 msec
ddQTcF upper bound of two‐sided 90% CI at maximum [7, 9]: 6.3 ms
maximum time‐matched ddQTcF [7, 9]: 4.3 ms
subjects with maximum QTcF between 450 and 480 msec ([7]; fostemsavir 2,400 mg b.i.d.): Three
subjects with maximum change in QTcF between 30 and 60 msec ([7]; fostemsavir 2,400 mg b.i.d.): Four
ddQTcF upper bound of two‐sided 90% CI at maximum [7, 10]: 13.3 ms
maximum time‐matched ddQTcF [7, 10]: 11.2 ms
ddQTcF upper bound of two‐sided 90% CI at maximum ([7]; fostemsavir 2,400 mg b.i.d., at 5 hours post‐AM dose, listed as FTR): 13.3 (at 5 hour) msec
ddQTcF upper 90% CI boundary, model‐predicted ([8]; FTR 600 mg b.i.d. + cobicistat 150 mg q.d.): ≤ 5.0 ms
ddQTcF upper 90% CI boundary, model‐predicted ([8]; FTR 600 mg b.i.d. + cobicistat 150 mg q.d., listed as FTR): 5.0 ^a msec
ddQTcF upper 90% CI boundary, model‐predicted ([8]; FTR 600 mg b.i.d.): ≤ 3.2 ms
ddQTcF upper 90% CI boundary, model‐predicted ([8]; FTR 600 mg b.i.d., listed as FTR): 3.2 ^a msec
